In data set [1] the test system is Salmonella typhimurium. The experiment in a line: Genotoxicity in Salmonella typhimurium TAMix by Ames test in presence of S9 fractions. Format: toxicity, organism-based, S9 Fraction. The note with it: salmonella enterica subsp. enterica serovar typhimurium. The gist of the method: (§1)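 Ames II liquid fluctuation microplate variant of the bacterial reverse mutation assay, run on the free heteroaryl amines released from the urea inhibitors. The TAMix strain mixture (TA7001–TA7006) detects base-pair substitutions and TA98 detects frameshift mutations. For metabolic activation, compounds were preincubated with rat liver S9 extract or run without it. Results were scored as positive or negative.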
Background: In the Ames test, an excess of revertant colonies over the control signals mutagenicity.

Data set [2] concerns Salmonella typhimurium. The experiment in a line: Genotoxicity in Salmonella typhimurium TA98 by Ames test in presence of S9 fractions. The class given is toxicity, organism-based, S9 Fraction. The note with it: salmonella enterica subsp. enterica serovar typhimurium. The method, boiled down: as §1
Data set [3] has as its system Salmonella typhimurium. In words: Genotoxicity in Salmonella typhimurium TAMix by Ames test in absence of S9 fractions. Format: toxicity, organism-based. The note with it: salmonella enterica subsp. enterica serovar typhimurium. The gist of the method: as §1
In data set [4] the target is T1, Fatty-acid amide hydrolase 1 (Rattus norvegicus, UniProt P97612).
T1 sequence (P97612 whole entry): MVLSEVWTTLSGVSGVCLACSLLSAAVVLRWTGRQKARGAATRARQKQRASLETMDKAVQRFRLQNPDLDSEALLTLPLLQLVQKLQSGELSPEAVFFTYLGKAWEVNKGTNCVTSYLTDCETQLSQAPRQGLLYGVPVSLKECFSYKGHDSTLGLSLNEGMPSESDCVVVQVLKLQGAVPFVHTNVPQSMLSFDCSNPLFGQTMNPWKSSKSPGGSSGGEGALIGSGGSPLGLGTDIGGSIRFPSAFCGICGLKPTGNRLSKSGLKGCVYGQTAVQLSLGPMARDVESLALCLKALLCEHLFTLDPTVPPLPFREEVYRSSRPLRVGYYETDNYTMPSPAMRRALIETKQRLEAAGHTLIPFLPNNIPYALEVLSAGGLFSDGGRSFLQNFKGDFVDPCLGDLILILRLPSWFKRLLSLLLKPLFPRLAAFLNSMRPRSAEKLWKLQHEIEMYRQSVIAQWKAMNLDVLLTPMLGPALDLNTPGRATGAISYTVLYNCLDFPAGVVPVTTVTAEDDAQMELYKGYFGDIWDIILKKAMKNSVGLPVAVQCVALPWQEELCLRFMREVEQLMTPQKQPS
The experiment in a line: Inhibition of rat FAAH preincubated for 60 mins.

The subject of data set [5] is Salmonella typhimurium. The experiment in a line: Genotoxicity in Salmonella typhimurium TA98 by Ames test in absence of S9 fractions. Format: toxicity, organism-based. The note with it: salmonella enterica subsp. enterica serovar typhimurium. The gist of the method:
as §1

The target of data set [6] is T2, Fatty-acid amide hydrolase 1 (Homo sapiens, UniProt O00519).
T2 sequence (O00519 whole entry): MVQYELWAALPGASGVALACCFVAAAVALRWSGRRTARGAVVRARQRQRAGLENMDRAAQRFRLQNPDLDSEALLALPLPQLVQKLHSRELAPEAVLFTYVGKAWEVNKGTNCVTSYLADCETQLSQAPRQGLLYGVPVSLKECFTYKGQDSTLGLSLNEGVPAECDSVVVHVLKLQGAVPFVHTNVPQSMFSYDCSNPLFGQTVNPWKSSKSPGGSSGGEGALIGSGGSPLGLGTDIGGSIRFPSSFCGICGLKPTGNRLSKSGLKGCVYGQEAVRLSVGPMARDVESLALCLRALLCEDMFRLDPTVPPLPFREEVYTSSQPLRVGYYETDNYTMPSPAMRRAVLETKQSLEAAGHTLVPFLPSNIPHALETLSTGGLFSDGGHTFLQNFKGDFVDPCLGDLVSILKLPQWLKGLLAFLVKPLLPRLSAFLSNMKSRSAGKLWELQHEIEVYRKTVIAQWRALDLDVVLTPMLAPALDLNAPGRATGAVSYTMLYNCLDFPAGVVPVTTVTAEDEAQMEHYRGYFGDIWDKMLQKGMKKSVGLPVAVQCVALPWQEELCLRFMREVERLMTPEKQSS
The experiment in a line: Inhibition of human FAAH preincubated for 60 mins.

One may read the IC50 as the concentration at which inhibition is half-maximal. High values mean lower potency, low ones higher potency. As for `O=C(Nc1nocc1Cl)N1CCN(Cc2cccc(Oc3ccc(Cl)cc3)c2)CC1`, the Activity entry in the data set with Salmonella typhimurium [1], in the data set with Salmonella typhimurium [2], in the data set on Salmonella typhimurium [3] and with Salmonella typhimurium [5] was “Toxic” each time. Moreover, the 50% inhibitory concentration (IC50) in data set [4] is 0.02 µM.
`O=C(Nc1cccc2nonc12)N1CCN(Cc2cccc(Oc3ccc(Cl)cc3)c2)CC1`: the Activity result in the data set on Salmonella typhimurium [1] and in the data set with Salmonella typhimurium [2] was “Toxic” each time. This molecule displayed a half-maximal inhibitory concentration (IC50) in data set [4] of 0.12 µM.
As for `O=C(Nc1cc2nccn2cn1)N1CCN(Cc2cccc(Oc3ccc(Cl)cc3)c2)CC1`, the Activity entry in the data set with Salmonella typhimurium [1], in the data set with Salmonella typhimurium [2], with Salmonella typhimurium [3] and in the data set on Salmonella typhimurium [5] was “Non-toxic” each time. Further, the IC50 in data set [4] was 0.47 µM.
Regarding `O=C(Nc1cccn2ccnc12)N1CCN(Cc2cccc(Oc3ccc(Cl)cc3)c2)CC1`, the Activity entry with Salmonella typhimurium [1], in the data set with Salmonella typhimurium [2], in the data set with Salmonella typhimurium [3] and in the data set with Salmonella typhimurium [5] was “Non-toxic” each time. Further, the IC50 in data set [4] stood at 3.5 µM.
With `O=C(Nc1ccn2ccnc2c1)N1CCN(Cc2cccc(Oc3ccc(Cl)cc3)c2)CC1`, the Activity entry in the data set on Salmonella typhimurium [1], in the data set on Salmonella typhimurium [2], in the data set with Salmonella typhimurium [3] and in the data set on Salmonella typhimurium [5] was “Toxic” throughout. The molecule further registered an IC50 in data set [4] of 2.6 µM.
For the molecule `O=C(Nc1cccc2nccn12)N1CCN(Cc2cccc(Oc3ccc(Cl)cc3)c2)CC1`, the Activity entry with Salmonella typhimurium [1], in the data set on Salmonella typhimurium [2], in the data set with Salmonella typhimurium [3] and in the data set on Salmonella typhimurium [5] was “Non-toxic” each time. Also, the half-inhibitory concentration (IC50) in data set [4] amounted to 0.0057 µM.
`O=C(Nc1cnc2cccnn12)N1CCN(Cc2cccc(Oc3ccc(Cl)cc3)c2)CC1`: the Activity entry in the data set on Salmonella typhimurium [1], in the data set with Salmonella typhimurium [2], in the data set on Salmonella typhimurium [3] and in the data set on Salmonella typhimurium [5] was “Non-toxic” throughout. In data set [4], this molecule yielded an IC50 of 0.053 µM.
For `O=C(Nc1cccnc1)N1CCN(Cc2cccc(Oc3ccc(Cl)cc3)c2)CC1`, the Activity entry in the data set on Salmonella typhimurium [1], in the data set with Salmonella typhimurium [2], in the data set on Salmonella typhimurium [3] and in the data set with Salmonella typhimurium [5] was “Non-toxic” each time. Also, the half-inhibitory concentration (IC50) came to 0.033 µM in data set [4] and 0.0014 µM in data set [6].
`Cc1nc2cc(NC(=O)N3CCN(Cc4cccc(Oc5ccc(Cl)cc5)c4)CC3)ccc2o1`: the Activity result in the data set with Salmonella typhimurium [1] and in the data set on Salmonella typhimurium [2] was “Toxic” throughout. Moreover, the IC50 in data set [4] came to 0.2 µM.
In the case of `O=C(Nc1nnn[nH]1)N1CCN(Cc2cccc(Oc3ccc(Cl)cc3)c2)CC1`, the Activity entry in the data set with Salmonella typhimurium [1], in the data set with Salmonella typhimurium [2], with Salmonella typhimurium [3] and in the data set with Salmonella typhimurium [5] was “Non-toxic” each time. For the same molecule, in data set [4], half-maximal inhibition (IC50) was put at 0.046 µM.
Consider `O=C(Nc1ccnc2nccn12)N1CCN(Cc2cccc(Oc3ccc(Cl)cc3)c2)CC1`, for which the Activity result with Salmonella typhimurium [1], with Salmonella typhimurium [2], in the data set on Salmonella typhimurium [3] and in the data set on Salmonella typhimurium [5] was “Non-toxic” throughout. The same molecule registered an IC50 in data set [4] of 0.024 µM.
Consider `O=C(Nc1ccn2ccnc2n1)N1CCN(Cc2cccc(Oc3ccc(Cl)cc3)c2)CC1`, for which the Activity result in the data set on Salmonella typhimurium [1], in the data set on Salmonella typhimurium [2], with Salmonella typhimurium [3] and with Salmonella typhimurium [5] was “Non-toxic” in each case. The same molecule yielded a half-inhibitory concentration (IC50) in data set [4] of 2.4 µM.
`O=C(Nc1ccon1)N1CCN(Cc2cccc(Oc3ccc(Cl)cc3)c2)CC1`: the Activity result in the data set on Salmonella typhimurium [1], in the data set on Salmonella typhimurium [2], in the data set with Salmonella typhimurium [3] and with Salmonella typhimurium [5] was “Non-toxic” in each case.
Take `O=C(Nc1noc2cnccc12)N1CCN(Cc2cccc(Oc3ccc(Cl)cc3)c2)CC1`: the Activity entry in the data set with Salmonella typhimurium [1], in the data set with Salmonella typhimurium [2], in the data set with Salmonella typhimurium [3] and in the data set with Salmonella typhimurium [5] was “Non-toxic” throughout. 0.0007 µM corresponded to half-maximal inhibition in data set [4] (IC50).
Take `O=C(Nc1cccc2nsnc12)N1CCN(Cc2cccc(Oc3ccc(Cl)cc3)c2)CC1`: the Activity result with Salmonella typhimurium [1], in the data set on Salmonella typhimurium [2], with Salmonella typhimurium [3] and in the data set on Salmonella typhimurium [5] was “Non-toxic” each time. Moreover, half-maximal inhibition in data set [4] (IC50) was put at 0.025 µM.
`O=C(Nc1noc2ncccc12)N1CCN(Cc2cccc(Oc3ccc(Cl)cc3)c2)CC1`: the Activity entry with Salmonella typhimurium [1], in the data set with Salmonella typhimurium [2], with Salmonella typhimurium [3] and in the data set on Salmonella typhimurium [5] was “Non-toxic” throughout. In data set [4], this molecule displayed a half-inhibitory concentration (IC50) of 0.014 µM.
For `O=C(Nc1cc[nH]n1)N1CCN(Cc2cccc(Oc3ccc(Cl)cc3)c2)CC1`, the Activity entry in the data set with Salmonella typhimurium [1], with Salmonella typhimurium [2], with Salmonella typhimurium [3] and in the data set on Salmonella typhimurium [5] was “Non-toxic” each time. In addition, in data set [4], it took 0.15 µM to reach half-maximal inhibition (IC50).
Consider `O=C(Nc1noc2ccncc12)N1CCN(Cc2cccc(Oc3ccc(Cl)cc3)c2)CC1`, for which the Activity result in the data set on Salmonella typhimurium [1], in the data set with Salmonella typhimurium [2], with Salmonella typhimurium [3] and in the data set on Salmonella typhimurium [5] was “Non-toxic” throughout. The molecule further returned an IC50 in data set [4] of 2.2 µM.
As to `O=C(Nc1cnc2[nH]ccc2c1)N1CCN(Cc2cccc(Oc3ccc(Cl)cc3)c2)CC1`, the Activity entry with Salmonella typhimurium [1] and with Salmonella typhimurium [2] was “Toxic” in each case. Further, in data set [4], it took 0.021 µM to reach half-maximal inhibition (IC50).
On to `O=C(Nc1noc2cccnc12)N1CCN(Cc2cccc(Oc3ccc(Cl)cc3)c2)CC1`, for which the Activity entry in the data set with Salmonella typhimurium [1], with Salmonella typhimurium [2], in the data set with Salmonella typhimurium [3] and in the data set on Salmonella typhimurium [5] was “Non-toxic” throughout. Moreover, the IC50 in data set [4] was determined as 0.022 µM.
As to `O=C(Nc1ccc2nccn2c1)N1CCN(Cc2cccc(Oc3ccc(Cl)cc3)c2)CC1`, the Activity entry with Salmonella typhimurium [1], in the data set on Salmonella typhimurium [2], with Salmonella typhimurium [3] and in the data set with Salmonella typhimurium [5] was “Non-toxic” in each case. In addition, inhibition in data set [4] was half-maximal at 3.6 µM (IC50).
`O=C(Nc1cnccn1)N1CCN(Cc2cccc(Oc3ccc(Cl)cc3)c2)CC1`: the Activity result in the data set on Salmonella typhimurium [1], with Salmonella typhimurium [2], in the data set with Salmonella typhimurium [3] and with Salmonella typhimurium [5] was “Non-toxic” each time. The molecule further had an IC50 in data set [4] of 0.15 µM.
With `O=C(Nc1cncc2ccccc12)N1CCN(Cc2cccc(Oc3ccc(Cl)cc3)c2)CC1`, the Activity result with Salmonella typhimurium [1] and with Salmonella typhimurium [2] was “Toxic” in each case. For the same molecule, inhibition in data set [4] was half-maximal at 0.0083 µM (IC50).
Take `O=C(Nc1noc2ccccc12)N1CCN(Cc2cccc(Oc3ccc(Cl)cc3)c2)CC1`: the Activity result in the data set with Salmonella typhimurium [1], with Salmonella typhimurium [2], in the data set with Salmonella typhimurium [3] and in the data set with Salmonella typhimurium [5] was “Non-toxic” in each case. The 50% inhibitory concentration (IC50) in data set [4] is 0.0081 µM.
With `O=C(Nc1cccnn1)N1CCN(Cc2cccc(Oc3ccc(Cl)cc3)c2)CC1`, the Activity result in the data set on Salmonella typhimurium [1], with Salmonella typhimurium [2], with Salmonella typhimurium [3] and with Salmonella typhimurium [5] was “Non-toxic” throughout. In data set [4], this molecule displayed a half-maximal inhibitory concentration (IC50) of 0.093 µM.
In the case of `O=C(Nc1cnc2ccccn12)N1CCN(Cc2cccc(Oc3ccc(Cl)cc3)c2)CC1`, the Activity entry in the data set with Salmonella typhimurium [1], with Salmonella typhimurium [2], in the data set on Salmonella typhimurium [3] and in the data set on Salmonella typhimurium [5] was “Non-toxic” throughout. In data set [4], the IC50 came to 0.12 µM.
With `O=C(Nc1cccc2cn[nH]c12)N1CCN(Cc2cccc(Oc3ccc(Cl)cc3)c2)CC1`, the Activity result in the data set on Salmonella typhimurium [1] and in the data set with Salmonella typhimurium [2] was “Toxic” each time. The same molecule displayed a 50% inhibitory concentration (IC50) in data set [4] of 6 µM.
With `O=C(Nc1cnc2cc[nH]c2c1)N1CCN(Cc2cccc(Oc3ccc(Cl)cc3)c2)CC1`, the Activity result in the data set with Salmonella typhimurium [1] and in the data set on Salmonella typhimurium [2] was “Toxic” throughout. In data set [4], this molecule had a half-inhibitory concentration (IC50) of 1.1 µM.
